Laboratory results as given in ChEMBL document CHEMBL3102784, “Salicylanilide diethyl phosphates: synthesis, antimicrobial activity and cytotoxicity” (Bioorg Med Chem, 2014).
In brackets after ≈: the same amount, converted by molar mass. Activity calls are given as the source filed them. The rule behind the calls is not given here.

Experiments:
Mycobacterium avium [1] = assay: Antimycobacterial activity against isoniazid, rifampicin, ethambutol and ofloxacin-resistant Mycobacterium avium My 330/88 after 21 days; type: functional; details: My 330/88, 504 h
Outline: (§1)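 Micromethod MIC in Šula's semisynthetic medium at 37 °C. Compounds added in DMSO at 1000 down to 0.032 µmol/L. Isoniazid standard in sterile water at 0.5–250 µmol/L. Inocula: H37Rv 10^3, M. avium 10^5, M. kansasii 10^4. Read at 14 and 21 d, plus 7 d for M. kansasii.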

Mycobacterium avium [2] = assay: Antimycobacterial activity against isoniazid, rifampicin, ethambutol and ofloxacin-resistant Mycobacterium avium My 330/88 after 14 days; type: functional; details: My 330/88, 336 h; outline: as §1
[3] = tested on: Mycobacterium tuberculosis; assay: Antimycobacterial activity against Mycobacterium tuberculosis H37Rv My 331/88 after 21 days; type: functional; details: H37Rv My 331/88, 504 h; outline: as §1
[4] = tested on: Mycobacterium tuberculosis; assay: Antimycobacterial activity against Mycobacterium tuberculosis H37Rv My 331/88 after 14 days; type: functional; details: H37Rv My 331/88, 336 h; outline: as §1
[5] = tested on: Trichophyton mentagrophytes; assay: Antifungal activity against Trichophyton mentagrophytes 445 after 120 hrs by broth microdilution method; type: functional; details: Trichophyton mentagrophytes, 445, 120 h
Outline: (§2)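 Filamentous dermatophyte tested by broth microdilution in RPMI 1640 with glutamine, fluconazole as reference. Value expressed as IC50 relative to growth control. Read at 72 and 120 h.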

[6] = tested on: Trichophyton mentagrophytes; assay: Antifungal activity against Trichophyton mentagrophytes 445 after 72 hrs by broth microdilution method; type: functional; details: Trichophyton mentagrophytes, 445, 72 h; outline: as §2
Lichtheimia corymbifera [7] = assay: Antifungal activity against Absidia corymbifera 272 after 48 hrs by broth microdilution method; type: functional; details: Lichtheimia corymbifera, 272, 48 h
Outline: (§3)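 Broth microdilution in RPMI 1640 with glutamine, fluconazole as reference. For yeasts, MIC is ≥80% growth reduction (IC80) versus control. For filamentous fungi, the value is expressed as IC50. Readings at 24 and 48 h.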

Lichtheimia corymbifera [8] = assay: Antifungal activity against Absidia corymbifera 272 after 24 hrs by broth microdilution method; type: functional; details: Lichtheimia corymbifera, 272, 24 h; outline: as §3
Aspergillus fumigatus [9] = assay: Antifungal activity against Aspergillus fumigatus 231 after 48 hrs by broth microdilution method; type: functional; details: Aspergillus fumigatus, 231, 48 h; outline: as §3
Aspergillus fumigatus [10] = assay: Antifungal activity against Aspergillus fumigatus 231 after 24 hrs by broth microdilution method; type: functional; details: Aspergillus fumigatus, 231, 24 h; outline: as §3
Trichosporon asahii [11] = assay: Antifungal activity against Trichosporon asahii 1188 after 48 hrs by broth microdilution method; type: functional; details: Trichosporon asahii, 1188, 48 h; outline: as §3
Trichosporon asahii [12] = assay: Antifungal activity against Trichosporon asahii 1188 after 24 hrs by broth microdilution method; type: functional; details: Trichosporon asahii, 1188, 24 h; outline: as §3
Pichia kudriavzevii [13] = assay: Antifungal activity against Candida krusei E28 after 48 hrs by broth microdilution method; type: functional; details: E28, 48 h; outline: as §3
Pichia kudriavzevii [14] = assay: Antifungal activity against Candida krusei E28 after 24 hrs by broth microdilution method; type: functional; details: E28, 24 h; outline: as §3
Candida albicans [15] = assay: Antifungal activity against Candida albicans ATCC 44859 after 48 hrs by broth microdilution method; type: functional; details: ATCC 44859, 48 h; outline: as §3
Candida albicans [16] = assay: Antifungal activity against Candida albicans ATCC 44859 after 24 hrs by broth microdilution method; type: functional; details: ATCC 44859, 24 h; outline: as §3
Nakaseomyces glabratus = assay: Antifungal activity against Candida glabrata 20/I at 500 micromol/L after 24 to 48 hrs by broth microdilution method; type: functional, organism-based; outline: as §3
Candida tropicalis = assay: Antifungal activity against Candida tropicalis 156 at 500 micromol/L after 24 to 48 hrs by broth microdilution method; type: functional, organism-based; outline: as §3
Pseudomonas aeruginosa = assay: Antibacterial activity against Pseudomonas aeruginosa CCM 1961 at 500 micromol/L after 24 to 48 hrs by broth microdilution method; type: functional, organism-based
Outline: (§4)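 Broth microdilution in Mueller–Hinton broth, compounds dissolved in DMSO, tested over a dilution series from 500 downward. MIC taken as ≥95% growth reduction (IC95) versus drug-free control. Benzylpenicillin comparator. Readings at 24 and 48 h.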

Klebsiella pneumoniae [17] = assay: Antibacterial activity against ESBL-positive Klebsiella pneumoniae J 14368/08 at 500 micromol/L after 24 to 48 hrs by broth microdilution method; type: functional, organism-based; outline: as §4
Klebsiella pneumoniae [18] = assay: Antibacterial activity against Klebsiella pneumoniae D 11750/08 at 500 micromol/L after 24 to 48 hrs by broth microdilution method; type: functional, organism-based; outline: as §4
Escherichia coli = assay: Antibacterial activity against Escherichia coli CCM 4517 at 500 micromol/L after 24 to 48 hrs by broth microdilution method; type: functional, organism-based; outline: as §4
Enterococcus sp. = assay: Antibacterial activity against Enterococcus sp. J 14365/08 at 500 micromol/L after 24 to 48 hrs by broth microdilution method; type: functional, organism-based; outline: as §4
[19] = tested on: Staphylococcus epidermidis; assay: Antibacterial activity against Staphylococcus epidermidis H 6966/08 after 48 hrs by broth microdilution method; type: functional; details: H 6966/08, 48 h; outline: as §4
[20] = tested on: Staphylococcus epidermidis; assay: Antibacterial activity against Staphylococcus epidermidis H 6966/08 after 24 hrs by broth microdilution method; type: functional; details: H 6966/08, 24 h; outline: as §4
Staphylococcus aureus [21] = assay: Antibacterial activity against methicillin-resistant Staphylococcus aureus H 5996/08 after 48 hrs by broth microdilution method; type: functional; details: H 5996/08, 48 h; outline: as §4
Staphylococcus aureus [22] = assay: Antibacterial activity against methicillin-resistant Staphylococcus aureus H 5996/08 after 24 hrs by broth microdilution method; type: functional; details: H 5996/08, 24 h; outline: as §4
Staphylococcus aureus [23] = assay: Antibacterial activity against Staphylococcus aureus CCM 4516/08 after 48 hrs by broth microdilution method; type: functional; details: CCM 4516/08, 48 h; outline: as §4
Staphylococcus aureus [24] = assay: Antibacterial activity against Staphylococcus aureus CCM 4516/08 after 24 hrs by broth microdilution method; type: functional; details: CCM 4516/08, 24 h; outline: as §4
Mycobacterium kansasii [25] = assay: Antimycobacterial activity against Mycobacterium kansasii 6509/96 after 21 days; type: functional; details: 6509/96, 504 h; outline: as §1
Mycobacterium kansasii [26] = assay: Antimycobacterial activity against Mycobacterium kansasii 6509/96 after 14 days; type: functional; details: 6509/96, 336 h; outline: as §1
Mycobacterium kansasii [27] = assay: Antimycobacterial activity against Mycobacterium kansasii 6509/96 after 7 days; type: functional; details: 6509/96, 168 h; outline: as §1
Mycobacterium kansasii [28] = assay: Antimycobacterial activity against Mycobacterium kansasii My 235/80 after 21 days; type: functional; details: My 235/80, 504 h; outline: as §1
Mycobacterium kansasii [29] = assay: Antimycobacterial activity against Mycobacterium kansasii My 235/80 after 14 days; type: functional; details: My 235/80, 336 h; outline: as §1
HepG2 = assay: Cytotoxicity against human HepG2 cells after 24 hrs by CellTiter assay; type: cell-based; details: HepG2, 24 h
Outline: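 HepG2 cells (passage 27–33) in MEM with 10% FBS, L-glutamine and NEAA, seeded at 1×10^4 per well. Treated next day with compounds at 0.1–100 µM (or 0.1–25 µmol/L), triplicates, <1% DMSO, for 24 h at 37 °C, 5% CO2. MTS reagent added for 2 h, absorbance read at 490 nm. IC50 taken against untreated (100%) and 10% DMSO (0%) controls.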

Mycobacterium kansasii [30] = assay: Antimycobacterial activity against Mycobacterium kansasii My 235/80 after 7 days; type: functional; details: My 235/80, 168 h; outline: as §1

SMILES	MIC (Mycobacterium avium [1]) [µM]	MIC (Mycobacterium avium [2]) [µM]	MIC [3] [µM]	MIC [4] [µM]	MIC50 [5] [µM]	MIC50 [6] [µM]	MIC50 (Lichtheimia corymbifera [7]) [µM]	MIC50 (Lichtheimia corymbifera [8]) [µM]	MIC50 (Aspergillus fumigatus [9]) [µM]	MIC50 (Aspergillus fumigatus [10]) [µM]	MIC80 (Trichosporon asahii [11]) [µM]	MIC80 (Trichosporon asahii [12]) [µM]	MIC80 (Pichia kudriavzevii [13]) [µM]	MIC80 (Pichia kudriavzevii [14]) [µM]	MIC80 (Candida albicans [15]) [µM]	MIC80 (Candida albicans [16]) [µM]	Activity (Nakaseomyces glabratus)	Activity (Candida tropicalis)	Activity (Pseudomonas aeruginosa)	Activity (Klebsiella pneumoniae [17])	also measured
CCOP(=O)(OCC)Oc1cc(Cl)ccc1C(=O)Nc1ccc(F)cc1	32 (≈ 12.9 µg/mL)	32 (≈ 12.9 µg/mL)	16 (≈ 6.43 µg/mL)	16 (≈ 6.43 µg/mL)	500 (≈ 201 µg/mL)	500 (≈ 201 µg/mL)	> 500	> 500	> 500	> 500	> 500	> 500	> 500	> 500	> 500	> 500	inactive	inactive	inactive	inactive	Activity (Klebsiella pneumoniae [18]): inactive; Activity (Escherichia coli): inactive; Activity (Enterococcus sp.): inactive; MIC95 [19]: > 500 µM; MIC95 [20]: > 500 µM; MIC95 (Staphylococcus aureus [21]): > 500 µM; MIC95 (Staphylococcus aureus [22]): > 500 µM; MIC95 (Staphylococcus aureus [23]): 500 µM (≈ 201 µg/mL); MIC95 (Staphylococcus aureus [24]): 250 µM (≈ 100 µg/mL); MIC (Mycobacterium kansasii [25]): 32 µM (≈ 12.9 µg/mL); MIC (Mycobacterium kansasii [26]): 32 µM (≈ 12.9 µg/mL); MIC (Mycobacterium kansasii [27]): 16 µM (≈ 6.43 µg/mL); MIC (Mycobacterium kansasii [28]): 16 µM (≈ 6.43 µg/mL); MIC (Mycobacterium kansasii [29]): 16 µM (≈ 6.43 µg/mL); IC50 (HepG2): 33.8 µM; MIC (Mycobacterium kansasii [30]): 16 µM (≈ 6.43 µg/mL)
CCOP(=O)(OCC)Oc1ccc(Br)cc1C(=O)Nc1cccc(Br)c1	16 (≈ 8.11 µg/mL)	16 (≈ 8.11 µg/mL)	2 (≈ 1.01 µg/mL)	2 (≈ 1.01 µg/mL)	> 500	> 500	> 500	> 500	> 500	> 500	> 500	> 500	> 500	> 500	> 500	> 500	inactive	inactive	inactive	inactive	Activity (Klebsiella pneumoniae [18]): inactive; Activity (Escherichia coli): inactive; Activity (Enterococcus sp.): inactive; MIC95 [19]: 250 µM (≈ 127 µg/mL); MIC95 [20]: 31.2 µM (≈ 15.8 µg/mL); MIC95 (Staphylococcus aureus [21]): 250 µM (≈ 127 µg/mL); MIC95 (Staphylococcus aureus [22]): 31.2 µM (≈ 15.8 µg/mL); MIC95 (Staphylococcus aureus [23]): 250 µM (≈ 127 µg/mL); MIC95 (Staphylococcus aureus [24]): 31.2 µM (≈ 15.8 µg/mL); MIC (Mycobacterium kansasii [25]): 8 µM (≈ 4.06 µg/mL); MIC (Mycobacterium kansasii [26]): 8 µM (≈ 4.06 µg/mL); MIC (Mycobacterium kansasii [27]): 4 µM (≈ 2.03 µg/mL); MIC (Mycobacterium kansasii [28]): 8 µM (≈ 4.06 µg/mL); MIC (Mycobacterium kansasii [29]): 8 µM (≈ 4.06 µg/mL); IC50 (HepG2): 4.41 µM; MIC (Mycobacterium kansasii [30]): 4 µM (≈ 2.03 µg/mL)
CCOP(=O)(OCC)Oc1ccc(Br)cc1C(=O)Nc1ccc(F)cc1	32 (≈ 14.3 µg/mL)	32 (≈ 14.3 µg/mL)	8 (≈ 3.57 µg/mL)	8 (≈ 3.57 µg/mL)	500 (≈ 223 µg/mL)	500 (≈ 223 µg/mL)	> 500	> 500	> 500	> 500	> 500	> 500	> 500	> 500	> 500	> 500	inactive	inactive	inactive	inactive	Activity (Klebsiella pneumoniae [18]): inactive; Activity (Escherichia coli): inactive; Activity (Enterococcus sp.): inactive; MIC95 [19]: > 500 µM; MIC95 [20]: > 500 µM; MIC95 (Staphylococcus aureus [21]): 500 µM (≈ 223 µg/mL); MIC95 (Staphylococcus aureus [22]): 500 µM (≈ 223 µg/mL); MIC95 (Staphylococcus aureus [23]): > 500 µM; MIC95 (Staphylococcus aureus [24]): > 500 µM; MIC (Mycobacterium kansasii [25]): 16 µM (≈ 7.14 µg/mL); MIC (Mycobacterium kansasii [26]): 8 µM (≈ 3.57 µg/mL); MIC (Mycobacterium kansasii [27]): 8 µM (≈ 3.57 µg/mL); MIC (Mycobacterium kansasii [28]): 16 µM (≈ 7.14 µg/mL); MIC (Mycobacterium kansasii [29]): 16 µM (≈ 7.14 µg/mL); IC50 (HepG2): 7.4 µM; MIC (Mycobacterium kansasii [30]): 8 µM (≈ 3.57 µg/mL)
